Assay: Inhibition of AchE in fly head nerve cells using acetylthiocholine iodide as substrate preincubated for 20 mins followed by substrate addition and measured every 30s for 1 hr by DTNB reagent based Ellman's spectrophotometric method
Conditions: Diptera, Nerve cell
In short: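 Modified spectrophotometric AChE method, with chlorpyrifos and huperzine A run alongside as positive controls.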

Work on `CC(=O)N1CCCC[C@H]1[C@@]12C[C@@H](C[C@H]3CCCN[C@@H]31)[C@H]1CCCCN1C2` yielded an IC50 of 5.65 µM.
Work on `CC(=O)O[C@H]1CCN2C[C@@H]3C[C@@H](CN4C(=O)[C@H](O)CC[C@H]34)[C@@H]2C1` yielded an IC50 of 9.77 µM.
`C=CCCN1C[C@@H]2C[C@@H](CN3C(=O)CC[C@H](O)[C@]23O)C1=O` showed an IC50 of 29.6 µM.
`C=CCCN1C[C@@H]2C[C@@H](Cn3c2cccc3=O)C1=O` showed an IC50 of 12.8 µM.
With `C1CC[C@H]([C@]23C[C@@H](C[C@@H]4CCCN[C@H]42)[C@H]2CCCCN2C3)NC1` the IC50 was 5.56 µM.
Molecule `C=CCCN1C[C@@H]2C[C@@H](CN3C(=O)CCC=C23)C1=O` has an IC50 of 20 µM.
Work on `O=C1C(CCCO)=C[C@H]2C[C@]1([C@@H]1CCCCN1)CN1CCCC[C@@H]21` yielded an IC50 of 1.55 µM.
`CN1CCCC[C@H]1[C@@]12C[C@H](C[C@H]3CCCN[C@@H]31)[C@H]1CCCCN1C2` gave an IC50 of 17 µM.
For `C=CCCN1C[C@@H]2C[C@@H](CN3C(=O)CCC[C@]23OC)C1=O`, the IC50 was 15.7 µM.
Molecule `C1=C2CCCN3CN4CCCC[C@@H]4[C@]4(C[C@@H]1[C@H]1CCCCN1C4)[C@@H]23` has an IC50 of 5.23 µM.
`CC(=O)N1CCCC[C@@H]1[C@]12C[C@H](C[C@@H]3CCCN[C@H]31)[C@H]1CCCCN1C2` gave an IC50 of 8.48 µM.
For `CCOP(=S)(OCC)Oc1nc(Cl)c(Cl)cc1Cl` [CHLORPYRIFOS], the IC50 was 0.0233 µM.
`C/C=C1\[C@H]2C=C(C)C[C@]1(N)c1ccc(=O)[nH]c1C2` [HUPERZINE A] gave an IC50 of 0.12 µM.

— ChEMBL document CHEMBL5390206, “Ormosianines A-P, Structurally Diverse Quinolizidine Alkaloids with AChE Inhibitory Effects from Ormosia yunnanensis” (J Nat Prod, 2023)
